Measurements as given in ChEMBL document CHEMBL5696442, “Discovery of type II inhibitors of TGFβ-activated kinase 1 (TAK1) and mitogen-activated protein kinase kinase kinase kinase 2 (MAP4K2)” (J Med Chem, 2015).
Active and inactive are the calls of the source. No cut-off for these calls is given here.

Tests used:
[1] = molecular target: T1, Serine/threonine-protein kinase LATS2 (Homo sapiens) (UniProt Q9NRM7); assay: Inhibition of LATS2 Lys1 labeling site in human Huh-7 cell lysate at 1 uM by KiNativ Profiling analysis relative to control; assay type: subcellular
T1 sequence (whole entry): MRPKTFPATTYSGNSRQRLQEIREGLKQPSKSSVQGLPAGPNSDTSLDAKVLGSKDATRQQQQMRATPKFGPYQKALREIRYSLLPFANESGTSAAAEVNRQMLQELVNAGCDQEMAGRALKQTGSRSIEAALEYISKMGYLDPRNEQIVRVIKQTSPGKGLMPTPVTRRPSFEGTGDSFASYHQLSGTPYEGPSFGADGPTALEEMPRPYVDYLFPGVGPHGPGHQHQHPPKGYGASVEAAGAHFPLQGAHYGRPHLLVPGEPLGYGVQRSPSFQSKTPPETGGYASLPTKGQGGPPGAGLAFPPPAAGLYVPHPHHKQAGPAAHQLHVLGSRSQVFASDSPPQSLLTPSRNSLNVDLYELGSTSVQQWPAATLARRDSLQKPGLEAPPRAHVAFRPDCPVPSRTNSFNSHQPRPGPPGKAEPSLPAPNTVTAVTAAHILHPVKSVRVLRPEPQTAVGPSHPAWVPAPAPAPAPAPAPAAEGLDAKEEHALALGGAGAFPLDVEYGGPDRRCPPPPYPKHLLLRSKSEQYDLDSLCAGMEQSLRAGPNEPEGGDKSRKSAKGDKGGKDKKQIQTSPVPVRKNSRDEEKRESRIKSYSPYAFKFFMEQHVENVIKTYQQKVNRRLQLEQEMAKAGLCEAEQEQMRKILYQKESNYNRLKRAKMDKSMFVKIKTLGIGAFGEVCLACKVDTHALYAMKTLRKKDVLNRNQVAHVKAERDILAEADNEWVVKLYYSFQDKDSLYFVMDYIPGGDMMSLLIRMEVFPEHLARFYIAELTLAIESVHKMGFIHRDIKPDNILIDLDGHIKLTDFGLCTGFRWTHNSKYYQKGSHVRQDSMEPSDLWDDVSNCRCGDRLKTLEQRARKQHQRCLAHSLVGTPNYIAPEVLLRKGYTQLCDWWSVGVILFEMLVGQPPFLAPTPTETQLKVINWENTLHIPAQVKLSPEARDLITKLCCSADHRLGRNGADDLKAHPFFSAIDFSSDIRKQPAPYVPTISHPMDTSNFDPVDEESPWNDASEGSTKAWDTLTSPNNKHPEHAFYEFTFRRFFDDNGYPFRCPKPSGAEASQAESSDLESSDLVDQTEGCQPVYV

[2] = molecular target: Serine/threonine-protein kinase DCLK2 (Homo sapiens) (UniProt Q8N568); assay: Inhibition of DCAMKL2 (unknown origin) at 10 uM by Ambit Kinomescan binding assay
Serine/threonine-protein kinase DCLK2 (Homo sapiens), sequence (Q8N568 whole entry): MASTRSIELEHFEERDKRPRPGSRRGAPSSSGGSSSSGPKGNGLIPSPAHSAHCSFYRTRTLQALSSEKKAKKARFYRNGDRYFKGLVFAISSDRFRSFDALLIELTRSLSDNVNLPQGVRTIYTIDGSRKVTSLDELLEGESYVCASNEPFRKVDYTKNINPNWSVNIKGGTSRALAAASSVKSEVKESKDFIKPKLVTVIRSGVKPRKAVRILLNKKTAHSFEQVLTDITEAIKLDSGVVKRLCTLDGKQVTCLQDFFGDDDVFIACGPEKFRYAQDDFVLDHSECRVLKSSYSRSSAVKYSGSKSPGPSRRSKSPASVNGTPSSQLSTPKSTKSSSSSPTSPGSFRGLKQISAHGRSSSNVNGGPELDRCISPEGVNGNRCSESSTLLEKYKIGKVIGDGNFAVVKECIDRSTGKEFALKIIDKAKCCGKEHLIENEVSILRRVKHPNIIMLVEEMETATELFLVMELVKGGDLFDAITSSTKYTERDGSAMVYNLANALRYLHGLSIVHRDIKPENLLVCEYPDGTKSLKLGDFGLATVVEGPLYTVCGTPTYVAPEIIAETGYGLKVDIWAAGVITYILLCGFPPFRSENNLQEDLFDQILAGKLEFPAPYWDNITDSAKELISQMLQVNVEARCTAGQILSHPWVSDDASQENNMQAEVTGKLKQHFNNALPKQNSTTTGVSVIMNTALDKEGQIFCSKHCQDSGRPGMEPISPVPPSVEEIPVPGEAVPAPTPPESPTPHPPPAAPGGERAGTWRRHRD

[3] = molecular target: Death-associated protein kinase 3 (Homo sapiens) (UniProt O43293); assay: Inhibition of DAPK3 (unknown origin) at 10 uM by Ambit Kinomescan binding assay
Death-associated protein kinase 3 (Homo sapiens), sequence (O43293 whole entry, looked up, canonical isoform): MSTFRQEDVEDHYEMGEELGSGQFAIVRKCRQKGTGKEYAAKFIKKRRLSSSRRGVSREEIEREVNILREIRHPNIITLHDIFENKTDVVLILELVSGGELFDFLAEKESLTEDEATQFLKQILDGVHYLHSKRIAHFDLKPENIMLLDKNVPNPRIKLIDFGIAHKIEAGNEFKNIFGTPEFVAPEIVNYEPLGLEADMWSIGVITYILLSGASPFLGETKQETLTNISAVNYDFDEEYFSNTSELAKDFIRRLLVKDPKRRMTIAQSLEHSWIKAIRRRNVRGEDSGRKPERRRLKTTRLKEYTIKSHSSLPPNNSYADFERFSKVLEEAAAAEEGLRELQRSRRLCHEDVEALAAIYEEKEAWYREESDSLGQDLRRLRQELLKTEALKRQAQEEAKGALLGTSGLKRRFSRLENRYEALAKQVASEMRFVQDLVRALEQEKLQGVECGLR

[4] = molecular target: Phosphatidylinositol 4,5-bisphosphate 3-kinase catalytic subunit gamma isoform (Homo sapiens) (UniProt P48736); assay: Inhibition of PIK3CG (unknown origin) at 10 uM by Ambit Kinomescan binding assay
Phosphatidylinositol 4,5-bisphosphate 3-kinase catalytic subunit gamma isoform (Homo sapiens), sequence (P48736 whole entry, looked up, canonical isoform): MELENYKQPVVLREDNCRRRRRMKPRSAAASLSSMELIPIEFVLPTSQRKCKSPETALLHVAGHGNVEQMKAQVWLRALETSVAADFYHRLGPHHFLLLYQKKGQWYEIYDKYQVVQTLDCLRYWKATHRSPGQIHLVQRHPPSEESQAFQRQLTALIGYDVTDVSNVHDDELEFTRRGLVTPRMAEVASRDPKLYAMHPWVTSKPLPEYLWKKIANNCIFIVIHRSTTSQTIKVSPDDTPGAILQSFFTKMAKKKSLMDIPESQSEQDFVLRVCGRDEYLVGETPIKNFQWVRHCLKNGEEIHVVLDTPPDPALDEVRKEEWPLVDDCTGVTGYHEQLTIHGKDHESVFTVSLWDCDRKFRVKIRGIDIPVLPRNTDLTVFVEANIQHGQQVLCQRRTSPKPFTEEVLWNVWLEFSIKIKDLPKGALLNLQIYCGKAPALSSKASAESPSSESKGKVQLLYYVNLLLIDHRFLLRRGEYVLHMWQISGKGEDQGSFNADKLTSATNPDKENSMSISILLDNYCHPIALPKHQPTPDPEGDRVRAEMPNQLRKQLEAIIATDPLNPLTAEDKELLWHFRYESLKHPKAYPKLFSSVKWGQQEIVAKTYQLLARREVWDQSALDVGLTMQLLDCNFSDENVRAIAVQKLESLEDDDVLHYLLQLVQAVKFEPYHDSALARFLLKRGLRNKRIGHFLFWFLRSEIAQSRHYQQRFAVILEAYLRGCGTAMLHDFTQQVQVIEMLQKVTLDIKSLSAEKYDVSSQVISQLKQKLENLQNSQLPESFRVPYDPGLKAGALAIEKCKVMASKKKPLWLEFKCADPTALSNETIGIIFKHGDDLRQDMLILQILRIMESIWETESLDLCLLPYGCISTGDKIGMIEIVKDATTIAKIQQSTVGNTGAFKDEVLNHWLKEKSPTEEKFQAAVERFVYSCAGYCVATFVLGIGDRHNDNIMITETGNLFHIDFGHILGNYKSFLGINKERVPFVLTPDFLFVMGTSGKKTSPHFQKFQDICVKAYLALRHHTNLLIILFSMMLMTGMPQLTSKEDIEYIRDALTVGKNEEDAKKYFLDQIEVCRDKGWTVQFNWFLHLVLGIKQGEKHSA

[5] = Cmax in Swiss albino mouse at 1 mg/kg, iv measured upto 24 hrs by LC/MS/MS analysis; assay type: ADME, organism-based; conditions: in vivo
Method in brief: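 Male Swiss albino mice. […] Blood was taken into K2EDTA from three mice per time point, from 0 to 24 h. Plasma was precipitated with acetonitrile and analysed by LC/MS/MS (LLOQ 1.138 ng/mL).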

[6] = molecular target: Ribosomal protein S6 kinase alpha-1 (Homo sapiens) (UniProt Q15418); assay: Inhibition of RSK1 domain2 Lys2 labeling site in human A-375 cells at 0.05 uM by KiNativ Profiling analysis relative to control; assay type: cell-based
Ribosomal protein S6 kinase alpha-1 (Homo sapiens), sequence (Q15418 whole entry, the tested form may be a part, canonical isoform): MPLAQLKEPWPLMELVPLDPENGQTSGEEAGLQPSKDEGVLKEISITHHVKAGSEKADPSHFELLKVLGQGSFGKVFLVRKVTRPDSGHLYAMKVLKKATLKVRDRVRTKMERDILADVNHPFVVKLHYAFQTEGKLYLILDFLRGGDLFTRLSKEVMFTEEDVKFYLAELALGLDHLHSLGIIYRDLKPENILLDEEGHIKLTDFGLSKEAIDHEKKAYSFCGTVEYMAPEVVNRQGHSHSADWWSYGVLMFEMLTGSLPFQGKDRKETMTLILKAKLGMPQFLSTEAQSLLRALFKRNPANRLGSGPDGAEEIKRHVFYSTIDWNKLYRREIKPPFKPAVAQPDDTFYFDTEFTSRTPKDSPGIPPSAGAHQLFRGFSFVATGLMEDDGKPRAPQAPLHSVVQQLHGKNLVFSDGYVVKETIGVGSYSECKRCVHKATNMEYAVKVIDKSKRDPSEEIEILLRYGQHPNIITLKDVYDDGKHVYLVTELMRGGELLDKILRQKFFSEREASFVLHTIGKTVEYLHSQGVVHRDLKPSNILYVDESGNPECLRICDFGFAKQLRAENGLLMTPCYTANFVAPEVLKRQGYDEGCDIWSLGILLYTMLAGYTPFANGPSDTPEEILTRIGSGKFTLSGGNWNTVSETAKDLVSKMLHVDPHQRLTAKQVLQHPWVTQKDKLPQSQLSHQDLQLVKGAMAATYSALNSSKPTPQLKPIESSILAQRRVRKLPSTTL

[7] = molecular target: T2, Phosphatidylinositol 4,5-bisphosphate 3-kinase catalytic subunit delta isoform (Homo sapiens) (UniProt O00329); assay: Inhibition of PIK3CD ATP labeling site in human A-375 cells at 5 uM by KiNativ Profiling analysis relative to control; assay type: cell-based
T2 sequence (whole entry): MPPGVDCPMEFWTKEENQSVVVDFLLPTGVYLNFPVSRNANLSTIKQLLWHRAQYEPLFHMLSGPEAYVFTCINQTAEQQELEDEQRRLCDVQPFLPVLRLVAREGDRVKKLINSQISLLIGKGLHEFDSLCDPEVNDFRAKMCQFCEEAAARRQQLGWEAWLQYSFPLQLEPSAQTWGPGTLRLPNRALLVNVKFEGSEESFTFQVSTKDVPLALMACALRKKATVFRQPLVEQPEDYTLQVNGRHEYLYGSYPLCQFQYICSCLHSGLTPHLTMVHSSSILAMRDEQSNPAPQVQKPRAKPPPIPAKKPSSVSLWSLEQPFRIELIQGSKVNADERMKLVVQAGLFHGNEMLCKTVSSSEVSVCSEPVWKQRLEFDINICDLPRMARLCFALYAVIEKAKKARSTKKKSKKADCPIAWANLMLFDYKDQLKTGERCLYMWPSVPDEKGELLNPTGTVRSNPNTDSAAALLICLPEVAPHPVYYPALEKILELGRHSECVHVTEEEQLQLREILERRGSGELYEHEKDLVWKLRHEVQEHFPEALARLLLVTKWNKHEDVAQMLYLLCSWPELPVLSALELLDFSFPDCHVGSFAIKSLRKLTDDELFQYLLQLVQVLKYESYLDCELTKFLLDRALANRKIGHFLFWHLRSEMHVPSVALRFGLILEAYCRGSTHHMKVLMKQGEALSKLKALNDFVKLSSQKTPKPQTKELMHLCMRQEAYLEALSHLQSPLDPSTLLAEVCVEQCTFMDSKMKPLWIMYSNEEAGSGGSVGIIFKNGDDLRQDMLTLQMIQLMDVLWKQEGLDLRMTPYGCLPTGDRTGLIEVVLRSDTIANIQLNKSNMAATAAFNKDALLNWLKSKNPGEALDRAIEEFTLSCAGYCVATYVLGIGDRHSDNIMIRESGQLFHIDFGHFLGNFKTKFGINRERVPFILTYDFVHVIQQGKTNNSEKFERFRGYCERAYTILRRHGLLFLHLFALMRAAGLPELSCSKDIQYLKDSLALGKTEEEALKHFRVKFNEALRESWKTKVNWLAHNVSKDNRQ

[8] = molecular target: Ribosomal protein S6 kinase alpha-3 (Homo sapiens) (UniProt P51812); assay: Inhibition of RSK2 domain1 Lys2 labeling site harbouring DLKPENILLDEEGHIK in human A-375 cells at 5 uM by KiNativ Profiling analysis relative to control; assay type: cell-based
Ribosomal protein S6 kinase alpha-3 (Homo sapiens), sequence (P51812 whole entry, the tested form may be a part): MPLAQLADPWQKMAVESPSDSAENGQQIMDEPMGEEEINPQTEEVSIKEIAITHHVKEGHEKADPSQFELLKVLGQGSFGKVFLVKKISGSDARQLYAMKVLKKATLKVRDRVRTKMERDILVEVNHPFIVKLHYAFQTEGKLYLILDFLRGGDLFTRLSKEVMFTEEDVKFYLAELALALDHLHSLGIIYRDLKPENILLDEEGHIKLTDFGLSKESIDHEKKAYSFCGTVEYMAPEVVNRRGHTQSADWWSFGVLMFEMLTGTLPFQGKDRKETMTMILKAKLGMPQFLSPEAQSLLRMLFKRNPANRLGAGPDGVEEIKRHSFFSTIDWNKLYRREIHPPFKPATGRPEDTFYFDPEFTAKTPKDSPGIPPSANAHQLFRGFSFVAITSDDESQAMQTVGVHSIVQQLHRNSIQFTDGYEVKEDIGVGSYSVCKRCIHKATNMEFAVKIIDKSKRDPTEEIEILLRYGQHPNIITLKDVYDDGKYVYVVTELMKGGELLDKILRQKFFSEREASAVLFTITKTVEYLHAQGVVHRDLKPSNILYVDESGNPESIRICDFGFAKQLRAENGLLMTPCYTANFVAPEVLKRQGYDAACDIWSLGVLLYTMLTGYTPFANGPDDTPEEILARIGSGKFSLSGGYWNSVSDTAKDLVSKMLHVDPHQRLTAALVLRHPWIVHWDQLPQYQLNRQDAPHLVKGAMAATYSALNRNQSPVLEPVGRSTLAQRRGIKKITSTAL
Method in brief: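 Live A375 melanoma cells treated with compound at 5 or 0.5 μM, then lysed. Lysate kinases were labeled with a lysine-reactive ATP or ADP-biotin probe. Inhibition was read as protection of labeling sites from the probe.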

Which inhibition [1] does the source give for CNc1cc(Oc2cc(C(=O)Nc3cc(N4CCN(C)CC4)cc(C(F)(F)F)c3)ccc2C)ncn1 here?
The inhibition was -3.8%.

Which inhibition [2] does the source give for CCN1CCN(Cc2ccc(NC(=O)c3ccc(C)c(Oc4ccnc5[nH]ccc45)c3)cc2C(F)(F)F)CC1 here?
Its inhibition is “inactive”.

What about the inhibition [3] of the same compound?
The inhibition was “inactive”.

What about the inhibition [4] of the same compound?
The inhibition was “inactive”.

What about the Cmax [5] of the same compound?
The Cmax was 396 ng/mL.

What does the source list for CCN1CCN(Cc2ccc(NC(=O)c3ccc(C)c(/C=C/c4cnc5[nH]ccc5c4OC)c3)cc2C(F)(F)F)CC1?
inhibition [6]: 4%; inhibition [7]: 21.3%; inhibition [8]: 16.5%
